Reference: ChEMBL document CHEMBL3272055, “2,3-Disubstituted 1,8-naphthyridines as potential diuretic agents. 2. 5,7-Dimethyl derivatives” (J Med Chem, 1977)

Key:
Rattus norvegicus [1] = assay: Diuretic activity in saline-loaded Wistar albino rat assessed as increase of saline-load excretion at 2 mg/kg, ip measured for 6 hrs relative to control; type: functional, Urine; details: route intraperitoneal
How it was run: (§1)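 Saline-loaded rats given compound ip, screened at 15 mg/kg, with actives retested at 2 mg/kg. Diuresis was read as urine volume output over 6 h by a modified Lipschitz method and expressed as % of the saline load excreted, as an increase over controls. A response under 21.8% above control was counted insignificant. Activity was also expressed relative to triamterene.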

Rattus norvegicus [2] = assay: Diuretic activity in saline-loaded Wistar albino rat assessed as increase of saline-load excretion at 15 mg/kg, ip measured for 6 hrs relative to control; type: functional, Urine; details: route intraperitoneal; how it was run: as §1
Rattus norvegicus [3] = assay: Diuretic activity in saline-loaded Wistar albino rat assessed as increase of saline-load excretion at 2 mg/kg, ip measured for 6 hrs relative to triamterene; type: functional, Urine; details: route intraperitoneal; how it was run: as §1
Rattus norvegicus [4] = assay: Diuretic activity in saline-loaded Wistar albino rat assessed as increase of saline-load excretion at 15 mg/kg, ip measured for 6 hrs relative to triamterene; type: functional, Urine; details: route intraperitoneal; how it was run: as §1
Rattus norvegicus [5] = assay: Natriuretic activity in nonloaded rat assessed as increase in Na+ secretion at 15 mg/kg after 6 hrs relative to control; type: functional
How it was run: (§2)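 Nonloaded rats dosed at 2 or 15 mg/kg. Urine was collected cumulatively over 6 h and urine volume, Na+ and K+ (mequiv) measured. Values are means of eight rats, reported as drug versus control, with the Na+/K+ ratio derived from these.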

Rattus norvegicus [6] = assay: Toxicity in nonloaded rat assessed as kaluretic effect by measuring increase in K+ secretion at 15 mg/kg after 6 hrs relative to control; type: organism-based; set-up: dose 15 mg/kg; details: in vivo; how it was run: as §2
Rattus norvegicus [7] = assay: Natriuretic activity in nonloaded rat assessed as increase in Na+ secretion at 2 mg/kg after 6 hrs relative to control; type: functional; how it was run: as §2
Rattus norvegicus [8] = assay: Toxicity in nonloaded rat assessed as kaluretic effect by measuring increase in K+ secretion at 2 mg/kg after 6 hrs relative to control; type: organism-based; set-up: dose 2 mg/kg; details: in vivo; how it was run: as §2
Rattus norvegicus [9] = assay: Diuretic activity in nonloaded rat assessed as urine volume at 15 mg/kg after 6 hrs relative to control; type: functional; how it was run: as §2
Rattus norvegicus [10] = assay: Diuretic activity in nonloaded rat assessed as urine volume at 2 mg/kg after 6 hrs relative to control; type: functional; how it was run: as §2
Rattus norvegicus [11] = assay: Ratio of natriuretic activity in nonloaded rat assessed as increase in Na+ secretion at 15 mg/kg to kaliuretic activity in nonloaded rat assessed as increase in K+ secretion at 15 mg/kg; how it was run: as §2
Rattus norvegicus [12] = assay: Ratio of natriuretic activity in nonloaded rat assessed as increase in Na+ secretion at 2 mg/kg to kaliuretic activity in nonloaded rat assessed as increase in K+ secretion at 2 mg/kg; how it was run: as §2

Structure (SMILES)	Activity (Rattus norvegicus [1])	Activity (Rattus norvegicus [2])	fold change (FC) (Rattus norvegicus [3])	fold change (FC) (Rattus norvegicus [4])	Activity (Rattus norvegicus [5])	Activity (Rattus norvegicus [6])	Activity (Rattus norvegicus [7])	Activity (Rattus norvegicus [8])	Activity (Rattus norvegicus [9])	Activity (Rattus norvegicus [10])	Ratio (Rattus norvegicus [11])	Ratio (Rattus norvegicus [12])
CCCCNC(=O)c1cc2c(C)cc(C)nc2nc1N	43.2%	152.7%	1.25	2.64	0.427 milliequivalent	0.25 milliequivalent	0.471 milliequivalent	0.217 milliequivalent	4.1 mL	3.7 mL	1.71	2.17
CCNC(=O)c1cc2c(C)cc(C)nc2nc1N	<21.8%	47.7%		0.83	0.495 milliequivalent	0.301 milliequivalent			3.7 mL		1.64	
CCCNC(=O)c1cc2c(C)cc(C)nc2nc1N	<21.8%	53.7%		0.93	0.41 milliequivalent	0.25 milliequivalent			3.9 mL		1.64	
CCCCCNC(=O)c1cc2c(C)cc(C)nc2nc1N	<21.8%	23.4%		0.4	0.39 milliequivalent	0.263 milliequivalent			2.9 mL		1.48	
COC(=O)c1cc2c(C)cc(C)nc2nc1N	<21.8%	47.3%		0.82	0.221 milliequivalent	0.21 milliequivalent			1.6 mL		1.05	
Cl.NC(=O)c1cc2cccnc2nc1N.O	62.9%	67.5%	3	1.41	0.765 milliequivalent	0.161 milliequivalent			5.3 mL		4.75	
Nc1nc(N)c2nc(-c3ccccc3)c(N)nc2n1 [TRIAMTERENE]	34.5%	57.8%			0.804 milliequivalent	0.136 milliequivalent			4.9 mL		5.84	
